Assay results reported in ChEMBL document CHEMBL3997766, “Synthesis and pre-clinical studies of new amino-acid ester thiazolide prodrugs” (Eur J Med Chem, 2017).

Tests used:
Rattus norvegicus [1] = assay: Toxicity in Sprague-Dawley rat assessed as effect on food consumption at 10 to 75 mg/kg administered as oral gavage qd for 28 consecutive days measured once per week during compound dosing; format: organism-based; conditions: in vivo
In short: (§1)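 Sub-acute study in Sprague-Dawley rats: 10, 30 or 75 mg/kg given orally once a day for 28 consecutive days as a yellow suspension. There were 4 groups of up to 30 rats each (15M/15F), including a control. Body weight, clinical observations and terminal findings were assessed.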

Canis familiaris [2] = assay: Toxicity in Beagle dog assessed as body weight gain up to 25 mg/kg, po administered as gelatin capsule once daily for 28 days measured on day 29; format: organism-based, Canis lupus familiaris; conditions: in vivo, 672 h
In short: (§2)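 Sub-acute study in Beagle dogs dosed orally by gelatin capsule at 5, 15 and 25 mg/kg once a day for 28 consecutive days.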

Rattus norvegicus [3] = assay: Toxicity in Sprague-Dawley rat assessed as eosinophilic cytoplasmic bodies in epithelial cells of duodenum at 75 mg/kg administered as oral gavage qd for 28 consecutive days measured on day 29 by microscopic method; format: organism-based; conditions: in vivo
In short: (§3)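 Sub-acute study in Sprague-Dawley rats dosed orally with a suspension at 10, 30 and 75 mg/kg once daily for 28 consecutive days. Four groups of up to 30 rats each (15M/15F).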

Rattus norvegicus [4] = assay: AUC (0 to t) in Sprague-Dawley rat assessed as tizoxanide-glucuronide level in plasma at 30 mg/kg, po administered as single dose; format: ADME, organism-based; conditions: in vivo
In short: (§4)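 Plasma tizoxanide and tizoxanide glucuronide were measured and PK parameters derived. AUCs were dose-corrected to 30 mg/kg for bioavailability.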

Rattus norvegicus [5] = assay: Toxicity in Sprague-Dawley rat assessed as hemorrhage in duodenum at 75 mg/kg administered as oral gavage qd for 28 consecutive days followed by 2 weeks recovery period by microscopic method; format: organism-based; conditions: in vivo, 336 h; in short: as §3
Rattus norvegicus [6] = assay: Cmax in Sprague-Dawley rat assessed as Tizoxanide level in plasma at 30 mg/kg, po administered as single dose; format: ADME, organism-based; set-up: dose 30 mg/kg, route oral; conditions: in vivo
In short: (§5)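 Rats in groups of three received one compound as a single oral dose (30 mg/kg) or a single intravenous injection (6 mg/kg), with four compounds studied separately. Serial blood samples were drawn at 5, 10, 15 and 30 min and at 1, 2, 4, 8, 23 and 24 h post-dose. Plasma parent drug and metabolites were quantified and PK parameters were derived.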

Rattus norvegicus [7] = assay: AUC (0 to t) in male Sprague-Dawley rat assessed as Tizoxanide-glucuronide level in plasma at 6 mg/kg, iv administered as single dose; format: ADME, organism-based; conditions: in vivo; in short: as §4
Rattus norvegicus [8] = assay: Toxicity in Sprague-Dawley rat assessed as effect on tidal volume at 100 to 1000 mg/kg administered as single dose via oral gavage; format: organism-based; conditions: in vivo
In short: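 Respiratory safety study: conscious rats, 3 groups of 6 (3M/3F), given single oral-gavage doses of 100, 300 or 1000 mg/kg, with an untreated control group. Respiratory rate (breaths per minute), tidal volume and minute volume were recorded, and mortality was noted.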

Rattus norvegicus [9] = assay: Toxicity in Sprague-Dawley rat assessed as epithelial hyperplasia in stomach at 75 mg/kg administered as oral gavage qd for 28 consecutive days followed by 2 weeks recovery period by microscopic method; format: organism-based; conditions: in vivo, 336 h; in short: as §3
Rattus norvegicus [10] = assay: Neurotoxicity in Sprague-Dawley rat assessed as decrease in pain response at 1000 mg/kg administered as single dose via oral gavage after 4 to 24 hrs; format: toxicity, organism-based; conditions: in vivo
In short: (§6)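 Three groups of 10 rats (5M/5F) received a single dose by oral gavage of 100, 300 or 1000 mg/kg, and an untreated group served as control. Clinical signs of CNS effects were recorded at 4 and 24 h after treatment.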

Rattus norvegicus [11] = assay: Cmax in Sprague-Dawley rat assessed as Tizoxanide-glucuronide level in plasma at 6 mg/kg, iv administered as single dose; format: ADME, organism-based; set-up: dose 6 mg/kg, route intravenous; conditions: in vivo; in short: as §5
Rattus norvegicus [12] = assay: Toxicity in Sprague-Dawley rat assessed as hemorrhage in stomach at 75 mg/kg administered as oral gavage qd for 28 consecutive days followed by 2 weeks recovery period by microscopic method; format: organism-based; conditions: in vivo, 336 h; in short: as §3
Rattus norvegicus [13] = assay: Toxicity in Sprague-Dawley rat assessed as epithelial hyperplasia in stomach at 30 to 75 mg/kg administered as oral gavage qd for 28 consecutive days measured on day 29 by microscopic method; format: organism-based; conditions: in vivo; in short: as §1
Rattus norvegicus [14] = assay: Toxicity in Sprague-Dawley rat assessed as eosinophilic cytoplasmic bodies in epithelial cells of duodenum at 75 mg/kg administered as oral gavage qd for 28 consecutive days followed by 2 weeks recovery period by microscopic method; format: organism-based; conditions: in vivo, 336 h; in short: as §3
Rattus norvegicus [15] = assay: Cmax in Sprague-Dawley rat assessed as tizoxanide-glucuronide level in plasma at 30 mg/kg, po administered as single dose; format: ADME, organism-based; set-up: dose 30 mg/kg, route oral; conditions: in vivo; in short: as §5
Rattus norvegicus [16] = assay: Toxicity in Sprague-Dawley rat assessed as eosinophilic cytoplasmic bodies in epithelial cells of stomach at 10 to 75 mg/kg administered as oral gavage qd for 28 consecutive days followed by 2 weeks recovery period by microscopic method; format: organism-based; conditions: in vivo, 336 h; in short: as §3
Rattus norvegicus [17] = assay: Toxicity in Sprague-Dawley rat assessed as decrease in serum total protein level at 75 mg/kg administered as oral gavage qd for 28 consecutive days followed by 2 weeks recovery period measured on day 43; format: organism-based; conditions: in vivo, 336 h; in short: as §3
Rattus norvegicus [18] = assay: Toxicity in Sprague-Dawley rat assessed as decrease in prothrombine time at 10 to 75 mg/kg administered as oral gavage qd for 28 consecutive days followed by 2 weeks recovery period measured on day 43; format: organism-based; conditions: in vivo, 336 h; in short: as §3
Rattus norvegicus [19] = assay: AUC (0 to t) in Sprague-Dawley rat assessed as Tizoxanide level in plasma at 6 mg/kg, iv administered as single dose; format: ADME, organism-based; conditions: in vivo; in short: as §4
Canis familiaris [20] = assay: Toxicity in Beagle dog assessed as effect on coagulation up to 25 mg/kg, po administered as gelatin capsule once daily for 28 days measured on day 29; format: organism-based, Canis lupus familiaris; conditions: in vivo, 672 h; in short: as §2
Rattus norvegicus [21] = assay: AUC (0 to t) in Sprague-Dawley rat assessed as Tizoxanide level at 30 mg/kg, po administered as single dose; format: ADME, organism-based; conditions: in vivo; in short: as §4
Canis familiaris [22] = assay: Toxicity in Beagle dog assessed as emesis at 25 mg/kg, po administered as gelatin capsule once daily for 28 days measured on day 29; format: organism-based, Canis lupus familiaris; conditions: in vivo, 672 h; in short: as §2
Canis familiaris [23] = assay: Toxicity in Beagle dog assessed as effect on urinalysis parameters up to 25 mg/kg, po administered as gelatin capsule once daily for 28 days measured on day 29; format: organism-based, Canis lupus familiaris; conditions: in vivo, 672 h; in short: as §2
Rattus norvegicus [24] = assay: Toxicity in Sprague-Dawley rat assessed as mortality at 100 to 1000 mg/kg administered as single dose via oral gavage; format: organism-based; conditions: in vivo
In short: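 CNS safety study in rats: single oral-gavage doses of 100, 300 or 1000 mg/kg to 3 groups of 10 (5M/5F), with an untreated control group. Clinical signs (activity, abdominal tone, breathing, tremors, pain response) were recorded at 4 and 24 h after dosing, and mortality was noted.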

Rattus norvegicus [25] = assay: Toxicity in Sprague-Dawley rat assessed as hemorrhage in duodenum at 75 mg/kg administered as oral gavage qd for 28 consecutive days measured on day 29 by microscopic method; format: organism-based; conditions: in vivo; in short: as §3
Plasma = assay: Drug metabolism in Sprague-Dawley rat assessed as Tizoxanide in plasma at 28 mg/kg, po measured at 0.083 hrs post dose; format: ADME, organism-based; conditions: in vivo
Rattus norvegicus [26] = assay: Neurotoxicity in Sprague-Dawley rat assessed as labored breathing at 1000 mg/kg administered as single dose via oral gavage after 4 to 24 hrs; format: toxicity, organism-based; conditions: in vivo; in short: as §6
Canis familiaris [27] = assay: Toxicity in Beagle dog administered orally as gelatin capsule once daily for 28 days; set-up: species or system Canis lupus familiaris; conditions: in vivo, po, 672 h
In short: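 Sub-acute study in Beagle dogs: 5, 15 or 25 mg/kg/day given orally in a single gelatin capsule once a day for 28 consecutive days to assess systemic exposure and toxicity, with NOAEL determination.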

With `CC(C)(C)[C@H](N)C(=O)Oc1ccccc1C(=O)Nc1ncc([N+](=O)[O-])s1.Cl` the Activity (Rattus norvegicus [1]) was “Non-Toxic”, the Activity (Canis familiaris [2]) was “Non-Toxic” and the Activity (Rattus norvegicus [3]) was “Toxic”. The AUCt (Rattus norvegicus [4]) was 23600 ng·h/mL, the Activity (Rattus norvegicus [5]) was “Non-Toxic” and the Cmax (Rattus norvegicus [6]) was 6190 ng/mL. The AUCt (Rattus norvegicus [7]) was 13600 ng·h/mL, the Activity (Rattus norvegicus [8]) was “Toxic” and the Activity (Rattus norvegicus [9]) was “Non-Toxic”. The Activity (Rattus norvegicus [10]) was “Toxic”, the Cmax (Rattus norvegicus [11]) was 7890 ng/mL and the Activity (Rattus norvegicus [12]) was “Non-Toxic”. The Activity (Rattus norvegicus [13]) was “Toxic”, the Activity (Rattus norvegicus [14]) was “Non-Toxic” and the Cmax (Rattus norvegicus [15]) was 18600 ng/mL. For the same compound, the Activity (Rattus norvegicus [16]) was “Non-Toxic”, the Activity (Rattus norvegicus [17]) was “Toxic” and the Activity (Rattus norvegicus [18]) was “Toxic”. The AUCt (Rattus norvegicus [19]) was 5210 ng·h/mL, the Activity (Canis familiaris [20]) was “Non-Toxic” and the AUCt (Rattus norvegicus [21]) was 3120 ng·h/mL. For the same compound, the Activity (Canis familiaris [22]) was “Toxic”, the Activity (Canis familiaris [23]) was “Non-Toxic” and the Activity (Rattus norvegicus [24]) was “Non-Toxic”. The Activity (Rattus norvegicus [25]) was “Toxic”, the Drug metabolism (Plasma) was “Metabolite_Detected” and the Activity (Rattus norvegicus [26]) was “Toxic”. For the same compound, the NOAEL (Canis familiaris [27]) was 25 mg/kg/day.
